TAAR1 ag: human TAAR1 agonists, primary screen, Fluo-8 calcium fluorescence, CHO RD-HGA16 cells; Trace amine-associated receptor 1 (Homo sapiens), Q96RJ0; vehicle wells 0%, saturating PEA agonist 100%; activation, % at 3 µM; 360,000 compounds, 0.99% hits;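 active means activation above the mean activation of all test compounds in the run plus 3 SD, cut at about 38% in these data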
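System: CHO RD-HGA16 cells carrying human TAAR1 plus Gα16; Incubation: 17-24 h seeding, 75 min 37 °C dye, 30 min RT; Measured by: Fluo-8 fluorescence, 5 s baseline then 140 s kinetic read; Control set: DMSO and PEA EC100; Replication: single well for each compound.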
OXTR agonist: human OXTR agonists, primary screen, fluorescence, CHO-OTR cells, Fluo-8 calcium | Oxytocin receptor (Homo sapiens), P30559 | Fluo-8 calcium fluorescence; normalized: DMSO 0%, oxytocin 100% | activation, % at 3 µM | 320,000 compounds, 0.32% hits | AID 2435, 2010;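 active means activation above the mean of all tested compounds plus 3 SD, cutoff set per screening run, cut at about 20% in these data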;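 further: peak over basal fluorescence ratio from a 100 s FLIPR kinetic read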
OXTR potentiator: human OXTR potentiators, primary screen, fluorescence, CHO-OTR cells, Fluo-8 calcium; Fluo-8 calcium fluorescence, potentiator mode; 0% = oxytocin EC15, 100% = EC100; activation, % at 3 µM; 320,000 compounds, 0.061% hits; AID 2445, 2010;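 active means activation above that plate's cutoff, the mean activation of tested compounds plus 3 SD, cut at about 6.6% in these data, passing the limit was not always enough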
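System: human OTR in CHO cells; Also added: sub-maximal oxytocin, roughly EC15; Timing: compound 6 min at room temperature before oxytocin, 100 s read; Technique: Fluo-8 intracellular calcium fluorescence, ex 470-495, em 515-575 nm; Controls: oxytocin EC15 low and EC100 high; Replication: singlicate.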
TAAR1 antag: human TAAR1 antagonists, primary screen, Fluo-8 calcium fluorescence, CHO RD-HGA16 cells; Trace amine-associated receptor 1 (Homo sapiens), Q96RJ0; antagonist; inhibition, % at 3 µM; 360,000 compounds, 1.5% hits; AID 624466, 2012;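 active means inhibition above a per-plate cutoff, the mean inhibition of test compounds on that plate plus 3 SD, cut at about 49% in these data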
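Test system: hTAAR1-expressing CHO RD-HGA16 cells, Gα16-coupled; Probe or stimulus: EC80 β-phenethylamine stimulus; Compound dosing: single nominal final test compound concentration of 3 µM; Timing: 140 s kinetic read after compound, 140 s after agonist; Signal: Fluo-8 calcium-sensitive fluorescence; Measure: % inhibition of agonist calcium response; Controls: DMSO and EC80 PEA controls.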
V1aR counter: agonists of human V1a receptor, primary screen, counter-screen for OXTR agonist project, fluorescence, CHO-V1R cells. Fluo-8 calcium fluorescence, agonist mode; 0% DMSO, 100% 3 nM vasopressin. activation, % at 3 µM. 320,000 compounds, 0.25% hits. AID 2797, 2010;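 active means activation above the mean activation of all tested compounds plus 3 SD, per screening run, cut at about 20% in these data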;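 further: signal is peak over basal fluorescence ratio across a 100 second FLIPR read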
Target sequence (P37288 whole entry, looked up): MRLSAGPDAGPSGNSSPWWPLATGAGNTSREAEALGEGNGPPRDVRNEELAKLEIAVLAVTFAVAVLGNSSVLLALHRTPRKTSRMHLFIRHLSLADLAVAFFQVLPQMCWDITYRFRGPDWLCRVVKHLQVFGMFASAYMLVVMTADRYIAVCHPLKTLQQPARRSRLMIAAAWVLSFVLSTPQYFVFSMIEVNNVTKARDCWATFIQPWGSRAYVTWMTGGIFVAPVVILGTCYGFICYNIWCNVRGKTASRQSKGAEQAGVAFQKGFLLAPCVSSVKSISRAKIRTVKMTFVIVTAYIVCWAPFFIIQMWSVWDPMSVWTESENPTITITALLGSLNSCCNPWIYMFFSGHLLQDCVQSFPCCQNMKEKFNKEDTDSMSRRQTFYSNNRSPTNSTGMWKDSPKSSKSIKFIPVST
OXTR ag confirm: human OXTR agonists, confirmation, fluorescence, CHO-OTR cells, triplicate. activation, % at 3 µM. Fluo-8 calcium fluorescence, agonist. 390 compounds, 20% hits. shares compounds with OXTR agonist;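 active means mean activation above about 20% derived from the earlier single-dose screen, limit read from the data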;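 further: peak over minimum fluorescence ratio per well during a 100 second FLIPR read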
V1R ag counter 3x: V1a receptor agonists, calcium signal, counter-screen for OXTR agonist project, triplicate, fluorescence, CHO-V1R cells. shares compounds with OXTR agonist. 390 compounds, 10% hits. Fluo-8 calcium fluorescence. activation, % at 3 µM. AID 434991, 2010;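 active means mean activation over triplicate exceeds the hit threshold set in the earlier primary screen, cut at about 20% in these data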;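 further: peak over basal fluorescence ratio within a 100 second read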
Hits are given with their value; i = inactive; nt = no result shown. Compounds with a hit are over-represented: about 2.3% of the library has one in this group of screens.

SMILES | TAAR1 ag | OXTR agonist | OXTR potentiator | TAAR1 antag | V1aR counter | OXTR ag confirm | V1R ag counter 3x
CC(C)NCC(O)Cn1c2c(c3ccccc31)CCc1c-2cnn1-c1ccccc1 (stereo not drawn) | i | 22 | i | i | i | i | i
COc1ccc(C(=O)/C(C#N)=N/Nc2ccc([N+](=O)[O-])cc2)cc1 | i | 20 | i | i | i | i | i
CSc1nc(-c2ccccc2)c(-c2ccccc2)[nH]1 | i | 23 | i | i | i | i | i
C1CCC(CNc2c3c(nc4nnnn24)CCCC3)CC1 | i | i | i | i | i | nt | nt
COc1cccc(C=NNc2nc3ccccc3s2)c1OC | i | nt | nt | i | nt | nt | nt
Cc1ccc2nc(N(CCCN(C)C)C(=O)CS(=O)(=O)c3ccccc3)sc2c1 | i | i | i | i | i | nt | nt
CCCC1(c2ccccc2)NC(=O)N(CC(=O)Nc2cc(C)ccc2OC)C1=O (stereo not drawn) | i | 24 | i | i | i | i | i
COc1cccc(C(=O)N2CCC[C@H]2C(=O)N2CCC[C@H]2C(=O)N[C@H](C)c2ccccc2)c1 | i | nt | nt | i | nt | nt | nt
Cc1c(O)ccc(/C(Cc2ccc3ccccc3n2)=N\O)c1O | i | 22 | i | i | i | i | i
N#Cc1c(N)n[nH]c1Cc1cccc2ccccc12 | i | i | i | i | i | nt | nt
COc1ccc2c(c1)CC/C(=C\c1ccc(OC)c(Cn3nc(C)cc3C)c1)C2=O | 44 | 36 | i | i | i | i | i
Cc1ccc2nc(N(CCCN(C)C)C(=O)CCc3ccccc3)sc2c1 | i | 23 | i | i | i | i | i
Cc1cc(C)c2nc(N(CCCN(C)C)C(=O)c3ccc4c(c3)OCCO4)sc2c1 | i | 20 | i | i | i | i | i
COc1ccc(/C(C)=N/OCC(=O)N2CC3(C)CC2CC(C)(C)C3)cc1 (stereo not drawn) | i | i | i | i | i | nt | nt
Cc1cc(Cl)ccc1N=c1ssnc1Cl | 42 | 21 | i | i | i | 21 | i
CC(C)(C)CC(C)(C)NCC(O)COc1c(F)cc(Br)cc1F (stereo not drawn) | 47 | 23 | i | i | i | i | i
Cc1ccc(S(=O)(=O)NCCC(=O)NCc2ccco2)cc1 | i | i | i | i | i | nt | nt
O=C(NC12CC3CC(CC(C3)C1)C2)c1ccccc1O | i | 24 | i | i | i | i | i
CCNC(=O)C1(C)CCCN(C(=O)c2sccc2C)C1 (stereo not drawn) | i | nt | nt | i | nt | nt | nt
Cc1[nH]c2ccccc2c1CC(=O)Nc1ccc(Nc2cccnc2)c(-c2ccc(F)c(F)c2)c1 | i | nt | nt | i | nt | nt | nt
Cc1ccc2nc3sc(C(=O)N4CCCc5ccccc54)c(N)c3cc2c1 | i | i | i | i | i | nt | nt
O=C(C1CCCCC1)N1CCCc2ccccc21 | i | 30 | i | i | i | i | i
Cc1ccc(C(=O)CSc2cc(C)[nH]c(=O)n2)cc1 | i | i | i | i | i | nt | nt
CN(c1ccc(C(=O)N2CCCCC2)cc1)S(=O)(=O)c1ccccc1 | i | 21 | i | i | i | i | i
COC(=O)C1=C(C)N(C)C(=NCc2cc(OC)c(OC)c(OC)c2)NC1c1cccc(F)c1 (stereo not drawn) | i | nt | nt | i | nt | nt | nt
SMILES | TAAR1 ag | OXTR agonist | OXTR potentiator | TAAR1 antag | V1aR counter | OXTR ag confirm | V1R ag counter 3x
NC(=O)c1c(NC(=O)c2ccncc2)sc2c1CCCCCC2 | i | 24 | i | i | i | i | 21
CSCC[C@H](NC(=O)NCc1ccccc1F)C(=O)O | i | i | i | i | i | nt | nt
C=CCOC(=O)C1=C[C@@H](c2ccc(C(F)(F)F)cc2)[C@H](CCCO)[C@@H](OCC)O1 | i | 20 | i | i | i | i | i
O=C(c1ccc2c3c(cccc13)CC2)C1CCCN(C(=O)c2ccc[n+]([O-])c2)C1 (stereo not drawn) | i | i | i | i | i | nt | nt
COc1ccccc1CNCC(O)Cn1c2ccccc2c2ccccc21 (stereo not drawn) | i | 22 | i | i | i | i | i
COc1cccc(NC(=S)N2CCc3cc(OC)c(OC)cc3C2)c1 | i | i | i | i | i | nt | nt
CC1=NN(c2ccc(Cl)cc2)C(=O)C1C(c1ccccc1O)c1c(C)[nH]n(-c2ccc(Cl)cc2)c1=O (stereo not drawn) | nt | 20 | i | nt | i | i | i
Cc1[nH]c2ccccc2c1/C=N/Nc1ccc([N+](=O)[O-])cc1 | i | 21 | i | i | i | 25 | 35
CCOC(=O)C(Cc1ccc(O)cc1)NC(=O)CCc1c[nH]c2ccccc12 (stereo not drawn) | 40 | 23 | i | i | i | i | i
Cc1ccc(-c2nn(-c3ccccc3)cc2C2CC(c3cccs3)=NN2C(=O)CCCC(=O)O)cc1 (stereo not drawn) | i | 23 | i | i | i | i | i
O=C(Nc1cccc(Cl)c1N1CCOCC1)c1ccco1 | i | i | i | i | i | nt | nt
Cc1cc(N2CCN(CC(C)(C)O)C[C@@H]2C)ccc1N1CCN(Cc2ccccc2)[C@H](C)C1 | i | nt | nt | i | nt | nt | nt
Cn1c(=O)c2c(nc(Oc3ccccc3Br)n2C)n(C)c1=O | i | nt | nt | i | nt | nt | nt
CCOc1ccccc1C(=O)NCC(=O)OCC(=O)N1CCCC1 | i | i | i | i | i | nt | nt
Cc1cc(-c2nnc(SCC(=O)Nc3ccccc3C(F)(F)F)o2)c(C)n1-c1ccccc1 | 42 | 21 | i | i | i | 24 | i
CN1CCCN(C(=O)c2cc(-c3cccc4ccccc34)nc3ccccc23)CC1 | i | i | i | i | i | nt | nt
CN1CCC(N(C)S(=O)(=O)c2ccc(NC(=O)COc3ccc(Br)cc3Cl)cc2)CC1 | i | 25 | i | i | i | i | i
Cc1ccc(CNc2nc3c([nH]2)c(=O)n(C)c(=O)n3C)cc1 | i | i | i | i | i | nt | nt
CS(=O)(=O)c1cccc(NC(=O)C2CCCN2S(=O)(=O)c2ccc(F)cc2)c1 (stereo not drawn) | i | i | i | i | i | nt | nt
CN(C)CCCN(C(=O)CCc1ccccc1)c1nc2ccc(Cl)cc2s1 | i | 24 | i | i | i | i | i
COc1ccccc1C(=O)NNC(=S)NC(=O)c1ccco1 | 40 | 24 | i | i | i | i | i
